Assay results reported in publication PMC10787258 (Current Research in Toxicology, 2023).
“Also recorded” adds a separate entry of the source.

Legend:
[1] = system: juvenile male Sprague-Dawley rats; assay: Eight-day oral exposure, serum thyroid hormones, TSH and thyroid weight; type: in vivo, rat
thyroid peroxidase = settings: ToxCast in vitro; ref Paul Friedman et al., 2016; cited from earlier work
[2] = higher purity (>98 %) oxyfluorfen; ref RED 2002; 2019; cited from earlier work
FRTL-5 cells = settings: any concentration tested up to 100 μM; ref Buckalew et al., 2020; cited from earlier work
hNIS-HEK293T-EPA cells = settings: any concentration tested up to 100 μM; ref Buckalew et al., 2020; cited from earlier work
[3] = Oxyfluorfen quantitation in serum and thyroid gland; type: in vivo, rat
Outline: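 Serum came from 4-day gavage (0–500 mg/kg) and male 8-day gavage (PND27–34, 0–62.5 mg/kg); thyroids came from 8-day rats. Serum (60 µL) was spiked with d5-labelled internal standard, equilibrated 30 min at room temperature, then protein-precipitated with acetonitrile. LC/MS/MS used positive ESI in MRM mode with isotope dilution and serum-matched calibration (2.5–5000 ng/ml). LOQ 25 ng/mL serum, 2.5 ng/g thyroid; results below LOQ reported ND.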

deiodinase = settings: ToxCast in vitro; ref Olker et al., 2019; cited from earlier work
[4] = cited from earlier work
[5] = target: T1, human sodium iodide symporter (NIS) (Homo sapiens, UniProt Q92911); assay: hNIS-HEK293T-EPA radioactive iodide uptake; type: cell-based
T1 sequence (Q92911 1-643): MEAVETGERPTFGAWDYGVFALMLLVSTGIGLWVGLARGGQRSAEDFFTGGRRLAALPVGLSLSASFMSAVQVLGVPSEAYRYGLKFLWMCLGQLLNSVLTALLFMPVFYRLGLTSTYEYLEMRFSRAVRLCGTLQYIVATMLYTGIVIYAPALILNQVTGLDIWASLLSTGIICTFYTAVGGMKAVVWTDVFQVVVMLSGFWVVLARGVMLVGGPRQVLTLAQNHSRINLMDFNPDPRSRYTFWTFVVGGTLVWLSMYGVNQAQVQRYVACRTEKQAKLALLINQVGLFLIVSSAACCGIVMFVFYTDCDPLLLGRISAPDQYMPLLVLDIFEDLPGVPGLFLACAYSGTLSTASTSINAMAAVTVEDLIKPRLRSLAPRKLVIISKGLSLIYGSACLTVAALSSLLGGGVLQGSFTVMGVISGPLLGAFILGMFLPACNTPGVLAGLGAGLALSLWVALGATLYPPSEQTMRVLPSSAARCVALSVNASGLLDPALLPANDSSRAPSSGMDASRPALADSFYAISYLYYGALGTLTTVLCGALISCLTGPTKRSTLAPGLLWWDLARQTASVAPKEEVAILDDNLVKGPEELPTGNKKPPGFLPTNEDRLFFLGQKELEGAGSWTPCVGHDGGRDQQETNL

liver = settings: 98 % pure technical grade, up to 73 mg/kg; ref U.S. EPA, 2021; cited from earlier work
[6] = Body weight, percent growth and general toxicity in 4- and 8-day studies; type: in vivo, rat
mouse and rabbit = mouse and rabbit studies; ref U.S. EPA, 2021; cited from earlier work
[7] = system: juvenile male and female Sprague-Dawley rats; assay: Four-day oral exposure, serum thyroid hormones; type: in vivo, rat
Outline: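 Weanling Sprague-Dawley rats arrived PND21 and were fed AIN-93 diet (iodide 225 ng/g). Groups were weight-ranked, n = 6 per sex per dose. Daily oral gavage PND 27–30 at 0, 125, 250 or 500 mg/kg in 1 % methyl cellulose suspension, adjusted to daily body weight. Decapitation ~2 hr after 4th dose. Trunk serum total T4/T3 by RIA kits (LOD 1.24, 0.50 ng/ml). One-way ANOVA, Dunnett's; mean ± SEM.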

thyroid cancer = settings: human epidemiology, California; ref Omidakhsh et al., 2022; cited from earlier work
[8] = 8 days oral, any treatment group (0.8125 to 62.5 mg/kg)

CCOc1cc(Oc2ccc(C(F)(F)F)cc2Cl)ccc1[N+](=O)[O-] [oxyfluorfen, 2-chloro-1-(3-ethoxy-4-nitrophenoxy)-4(trifluoromethyl)benzene]
LOEL for suppression of serum T4 ([1]; 8-day daily oral exposure): 3.25 mg/kg | NOEL for serum T4 ([1]; 8-day daily oral exposure): 1.625 mg/kg | LOEL for suppression of serum T3 ([1]; 8-day oral exposure): 62.5 mg/kg/day | LOEL for suppression of serum T4 ([1]; 8-day oral exposure): 3.25 mg/kg/day | Serum T3 vs control ([1]; 8 days oral, 62.5 mg/kg): significantly suppressed | Serum T3 vs control ([1]; 8 days oral, 15 and 31.25 mg/kg): non-significant decrease | Serum TSH [1, 8]: no significant differences; also recorded: No significant effects; also recorded: no significant changes | Thyroid weight [1, 8]: No changes; also recorded: no significant differences | Activity in thyroid peroxidase inhibition assay (thyroid peroxidase): no reported thyroid activity | Acute oral, dermal, and inhalation toxicity [2]: low oral toxicity | Cytotoxicity (FRTL-5 cells): no observed cytotoxicity; also recorded: no confounding cytotoxicity | Cytotoxicity (hNIS-HEK293T-EPA cells): no observed cytotoxicity; also recorded: no confounding cytotoxicity | Serum oxyfluorfen detection ([3]; all treated serum samples, 4- and 8-day studies): detected | Kp at 8 days ([3]; male, Sprague-Dawley, rat, thyroid gland / serum, oral, 62.5 mg/kg): 2 to 3 | Activity in deiodinase inhibition assay (deiodinase): no reported thyroid activity | Tissues with the highest levels of oxyfluorfen ([4]; following acute exposure, ref U.S. EPA, 2019): lung, thyroid, liver, ovaries, kidneys, adrenals and fat | Half-life ([4]; in the rat, ref 2002 RED): approximately 30 h | IC50 [5]: 2000 nM | Liver tumor incidence (liver): has not shown liver tumor incidence | Final body weight or percent growth ([6]; 4- or 8-day treatment, any dose, male or female): did not significantly affect | Visible signs of toxicity ([6]; daily observations, all treated animals): no visible signs of toxicity | Current guideline NOELs and LOELs (mouse and rabbit): 33 mg/kg | Decrease in serum T3 ([7]; female, 4 days oral, 125 mg/kg): 18% | Decrease in serum T4 ([7]; female, 4 days oral, 125 mg/kg): ~55% | Serum T3 vs control ([7]; female, 4 days oral, 125 mg/kg): significantly suppressed | Serum T3 vs control ([7]; female, 4 days oral, 250 mg/kg): not significantly suppressed | Serum T3 vs control ([7]; female, 4 days oral, 500 mg/kg): significantly suppressed | Total serum thyroxine (T4) ([7]; male and female, 4 days, all doses (125, 250, 500 mg/kg/day)): suppressed | Decrease in serum T3 ([7]; male, 4 days oral, 125 mg/kg): 35% | Decrease in serum T4 ([7]; male, 4 days oral, 125 mg/kg): 68% | Suppression of serum T3 ([7]; male, 4 days oral, 125 to 500 mg/kg): approximately 30% | Suppression of serum T4 ([7]; male, 4 days oral, all doses (125, 250, 500 mg/kg)): 70% | Association with the occurrence of thyroid cancer (thyroid cancer): increased odds ratio
